Measurements reported in ChEMBL document CHEMBL4196071, “Discovery of tetrahydrocarbazoles with potent hypoglycemic and hypolipemic activities” (Eur J Med Chem, 2018).
Blank lines part the entries; values can stand above or below the compound they belong to. Calls of active or inactive are those of the source. The rule behind the calls is not given here.

Columns and labels:
[1] = target: T1, AMP-activated protein kinase, AMPK (Homo sapiens) (UniProt P54646+O43741+P54619+Q9UGJ0+Q9Y478+Q13131+Q9UGI9); assay: Activation of AMPK in human HepG2 cells assessed as induction of glucose consumption at 10 uM treated over 24 hrs by glucose oxidase method relative to control; assay type: cell-based
How it was run: (§1)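 HepG2 cells kept in DMEM (25 mM D-glucose) with 10% serum at 37 °C, 5% CO2. At 80-90% confluence the medium was switched to serum-free RPMI-1640 with 11.1 mM glucose and 0.2% BSA. Compounds in DMSO (0.5% v/v vehicle control) were given for 24 h. Medium glucose was read by glucose oxidase; consumption = cell-free blank wells minus cell wells. Student's t test against control.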

Mus musculus [2] = assay: Hypoglycemic activity in db/db mouse assessed as decrease in blood glucose level at 30 mg/kg, po administered as single dose measured at 3 hrs post last dose (reference value: 0.0 +/- 4.1%); assay type: functional; parameters: scale not given: the % may be the effect or the level left
Mus musculus [3] = assay: Toxicity in db/db mouse assessed as increase in body weight at 30 mg/kg, po treated for 1 to 3 weeks measured at 3 hrs post last dose relative to control; assay type: organism-based; conditions: in vivo
Mus musculus [4] = assay: Hypoglycemic activity in db/db mouse assessed as decrease in blood glucose level at 30 mg/kg, po treated for 2 week measured at 3 hrs post last dose (reference value: 0.0 +/- 4.0%); assay type: functional; parameters: scale not given: the % may be the effect or the level left
Mus musculus [5] = assay: Hypolipemic activity in db/db mouse assessed as plasma fasting triglyceride level at 30 mg/kg, po treated for 3 consecutive weeks (reference value: 0.70 to 0.97 mM); assay type: functional
Mus musculus [6] = assay: Hypoglycemic activity in db/db mouse assessed as decrease in blood glucose level at 30 mg/kg, po treated for 3 week measured at 3 hrs post last dose (reference value: 0.0 +/- 6.8%); assay type: functional; parameters: scale not given: the % may be the effect or the level left
Mus musculus [7] = assay: Hypoglycemic activity in db/db mouse assessed as decrease in blood glucose level at 30 mg/kg, po treated for 1 week measured at 3 hrs post last dose (reference value: 0.0 +/- 8.6%); assay type: functional; parameters: scale not given: the % may be the effect or the level left
Mus musculus [8] = assay: Hypolipemic activity in db/db mouse assessed as total plasma cholesterol level at 30 mg/kg, po treated for 3 consecutive weeks (reference value: 6.05 to 6.98 mM); assay type: functional
[9] = target: T1, AMP-activated protein kinase, AMPK (Homo sapiens); assay: Activation of AMPK in human HepG2 cells assessed as induction of glucose consumption at 1 uM treated over 24 hrs by glucose oxidase method relative to control; assay type: cell-based; how it was run: as §1
[10] = target: T1, AMP-activated protein kinase, AMPK (Homo sapiens); assay: Activation of AMPK in human HepG2 cells assessed as induction of glucose consumption treated over 24 hrs by glucose oxidase method; assay type: cell-based; how it was run: as §1
[11] = target: T1, AMP-activated protein kinase, AMPK (Homo sapiens); assay: Activation of AMPK in human HepG2 cells assessed as induction of glucose consumption at 0.1 uM treated over 24 hrs by glucose oxidase method relative to control; assay type: cell-based; how it was run: as §1
HepG2 [12] = assay: Induction of AMPKalpha phosphorylation at Thr172 residue in human HepG2 cells at 10 uM by Western blot analysis; assay type: cell-based
How it was run: (§2)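 HepG2 cells were treated at 10 μM and lysed in pH 7.5 Tris buffer containing NaF, β-glycerophosphate, EDTA/EGTA, Triton X-100 and protease inhibitors, then cleared at 10,000 × g for 30 min at 4 °C. Equal lysate volumes were run on 8% SDS-PAGE and transferred to PVDF. Blots were probed for p-AMPKα (Thr172) and p-ACC (Ser79) with HRP secondary antibodies.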

HepG2 [13] = assay: Activation of AMPKalpha in human HepG2 cells assessed as ACC phosphorylation at Ser79 residue at 10 uM by Western blot analysis; assay type: cell-based; how it was run: as §2
[14] = target: T1, AMP-activated protein kinase, AMPK (Homo sapiens); assay: Activation of AMPK in human HepG2 cells assessed as induction of glucose consumption at 1 mM treated over 24 hrs by glucose oxidase method relative to control; assay type: cell-based; how it was run: as §1

Activity [1]: 47.5%
Structure (SMILES): O=C(O)C1CCc2c(c3cc(OCc4ccccn4)ccc3n2C(=O)c2ccc(Cl)cc2)C1 (stereo not given)

Activity [1]: 32.7%
Structure (SMILES): O=C(O)C1CCc2c(c3cc(OCc4ccccc4)ccc3n2Cc2ccc(Cl)cc2)C1 (stereo not given)

Activity [1]: 64.5%
Structure (SMILES): O=C(O)C1CCc2c(c3cc(OCc4ccccc4)ccc3n2S(=O)(=O)c2ccc(Cl)cc2)C1 (stereo not given)
Activity (Mus musculus [2]): 15.5% | Activity (Mus musculus [3]): 3.7% | Activity (Mus musculus [4]): 16.3% | Activity (Mus musculus [5]): 0.99 mM | Activity (Mus musculus [6]): 14.3% | Activity (Mus musculus [7]): 28.9% | Activity (Mus musculus [8]): 6.91 mM

Activity [1]: 75.2%
Structure (SMILES): O=C(O)C1CCc2c(c3cc(OCc4ccccc4)ccc3n2C(=O)c2ccc(F)cc2)C1 (stereo not given)

Activity [1]: 40.3%
Structure (SMILES): COc1ccc(S(=O)(=O)n2c3c(c4cc5c(cc42)OCO5)CC(C(=O)O)CC3)cc1 (stereo not given)

Activity [9]: 37.2% | Activity [10]: Dose-dependent effect | Activity [1]: 48.4 to 52.3% | Activity [11]: 29%
Structure (SMILES): O=C(O)C1CCc2[nH]c3ccc(OCc4ccccc4)cc3c2C1 (stereo not given)
Activity (HepG2 [12]): Active | Activity (HepG2 [13]): Active

Activity [9]: 32.2% | Activity [10]: Dose-dependent effect | Activity [1]: 62.1 to 68.7% | Activity [11]: 4.89%
Structure (SMILES): CC(Oc1ccc2c(c1)c1c(n2C(=O)c2ccc(Cl)cc2)CCC(C(=O)O)C1)c1ccccc1 (stereo not given)
Activity (HepG2 [12]): Active | Activity (HepG2 [13]): Active

Activity [1]: 34.3%
Structure (SMILES): O=C(O)C1CCc2c(c3cc(OCc4ccccc4)ccc3n2Cc2ccc(F)cc2)C1 (stereo not given)

Activity [1]: 27.5%
Structure (SMILES): O=C(O)c1ccccc1-c1ccc(Cn2c3c(c4cc(OCc5ccccc5)ccc42)CC(C(=O)O)CC3)cc1 (stereo not given)

Activity [14]: 60.4 to 63.7%
Structure (SMILES): CN(C)C(=N)NC(=N)N

Activity [1]: 42.2%
Structure (SMILES): Cc1ccc(Cn2c3c(c4cc(OCc5ccccc5)ccc42)CC(C(=O)O)CC3)cc1 (stereo not given)

Activity [1]: 47.5%
Structure (SMILES): O=C(O)C1CCc2c(c3cc4c(cc3n2S(=O)(=O)c2ccc(Cl)cc2)OCO4)C1 (stereo not given)

Activity [9]: 26.8% | Activity [10]: Dose-dependent effect | Activity [1]: 50.2 to 72.8% | Activity [11]: 9.65%
Structure (SMILES): N#Cc1ccc(COc2ccc3c(c2)c2c(n3C(=O)c3ccc(Cl)cc3)CCC(C(=O)O)C2)cc1 (stereo not given)
Activity (HepG2 [12]): Active | Activity (HepG2 [13]): Active
